From ChEMBL document CHEMBL1156597, “Structure-activity relationship of kahalalide F synthetic analogues” (J Med Chem, 2008)

What was measured:
LNCaP = assay: Cytotoxicity against human LNcaP cells after 48 hrs by SRB assay; format: functional; conditions: for CC50: read-out: LC50 (the source's name)
How it was run: (§1)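 Cells grown in RPMI 1640 with 10% FBS and penicillin/streptomycin at 37 °C and 5% CO₂, trypsinized, then seeded at 5 × 10³/well. After 18 h drug-free attachment, samples in DMSO/EtOH/PBS (0.5:0.5:99) were added for 48 h continuous exposure. Cells were fixed with cold TCA (1 h, 4 °C) and stained with SRB (10 min). Tris-solubilized stain read at 490 nm. Triplicate wells, mean ± SD; GI₅₀ derived.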

DU-145 = assay: Cytotoxicity against human DU145 cells after 48 hrs by SRB assay; format: functional, cell-based; conditions: Homo sapiens, DU-145, 48 h; for CC50: read-out: LC50 (the source's name); how it was run: as §1
LoVo = assay: Cytotoxicity against human LoVo cells after 48 hrs by SRB assay; format: functional; conditions: for CC50: read-out: LC50 (the source's name)
K562 = assay: Cytotoxicity against human K562 cells after 48 hrs by SRB assay; format: functional; conditions: K562, 48 h; for CC50: read-out: LC50 (the source's name); how it was run: as §1
HT-29 = assay: Cytotoxicity against human HT29 cells after 48 hrs by SRB assay; format: functional, cell-based; conditions: Homo sapiens, HT-29, 48 h; for CC50: read-out: LC50 (the source's name); how it was run: as §1
SK-BR-3 = assay: Cytotoxicity against human SKBR3 cells after 48 hrs by SRB assay; format: functional; conditions: SK-BR-3, 48 h; for CC50: read-out: LC50 (the source's name); for GI50: read-out: GI50; how it was run: as §1
[1] = Cytotoxicity against human IGROV-ET cells after 48 hrs by SRB assay; format: functional; conditions: for CC50: read-out: LC50 (the source's name); how it was run: as §1
PANC-1 = assay: Cytotoxicity against human PANC1 cells after 48 hrs by SRB assay; format: functional; conditions: PANC-1, 48 h; for CC50: read-out: LC50 (the source's name); how it was run: as §1
HeLa = assay: Cytotoxicity against human HeLa cells after 48 hrs by SRB assay; format: functional; conditions: for CC50: read-out: LC50 (the source's name); how it was run: as §1
A549 = assay: Cytotoxicity against human A549 cells after 48 hrs by SRB assay; format: functional, cell-based; conditions: Homo sapiens, A549, 48 h; how it was run: as §1
SK-MEL-28 = assay: Cytotoxicity against human SK-MEL-28 cells after 48 hrs by SRB assay; format: functional, cell-based; conditions: Homo sapiens, SK-MEL-28, 48 h; for CC50: read-out: LC50 (the source's name); how it was run: as §1
[2] = Cytotoxicity against human HeLa-APL cells after 48 hrs by SRB assay; format: functional; how it was run: as §1
[3] = Cytotoxicity against human IGROV cells after 48 hrs by SRB assay; format: functional; conditions: for CC50: read-out: LC50 (the source's name); how it was run: as §1

Structure (SMILES) | GI50 (LNCaP) [nM] | TGI (LNCaP) [nM] | CC50 (LNCaP) [nM] | CC50 (DU-145) [nM] | GI50 (LoVo) [nM] | TGI (LoVo) [nM] | CC50 (LoVo) [nM] | CC50 (K562) [nM] | CC50 (HT-29) [nM] | CC50 (SK-BR-3) [nM] | CC50 [1] [nM] | CC50 (PANC-1) [nM] | CC50 (HeLa) [nM] | LC50 (A549) [nM] | CC50 (SK-MEL-28) [nM] | LC50 (concentration giving 50% net cell kill) [2] [nM] | CC50 [3] [nM] | GI50 (DU-145; read-out: GI50) [nM] | TGI (SK-BR-3) [nM] | GI50 (SK-BR-3) [nM] | further results
C/C=C1\NC(=O)[C@H](Cc2ccccc2)NC(=O)[C@@H](C(C)C)NC(=O)[C@@H]([C@H](C)CC)NC(=O)[C@H](NC(=O)[C@H](NC(=O)[C@H](CCCN)NC(=O)[C@H]2CCCN2C(=O)[C@H](NC(=O)CNC(=O)[C@@H](NC(=O)[C@H](NC(=O)CCCC(C)C)C(C)C)[C@@H](C)O)C(C)C)[C@H](C)CC)[C@H](C)OC(=O)[C@H](C(C)C)NC1=O | 3050 | 3320 | 1580 | 1700 | 10700 | 9720 | 4920 | 2500 | 911 | 2850 | 722 | 2600 | 1070 | 1960 | 1480 | 1360 | 649 |  |  |  | GI50 (K562): 2570 nM; TGI (K562): 3120 nM
C/C=C1\NC(=O)[C@H](Cc2ccccc2)NC(=O)[C@@H](C(C)C)NC(=O)[C@@H]([C@H](C)CC)NC(=O)[C@H](NC(=O)[C@H](NC(=O)[C@H](CCCN)NC(=O)[C@H]2CCCN2C(=O)[C@H](NC(=O)[C@H](CC(C)C)NC(=O)[C@@H](NC(=O)[C@H](NC(=O)CCCC(C)C)C(C)C)[C@@H](C)O)C(C)C)[C@H](C)CC)[C@H](C)OC(=O)[C@H](C(C)C)NC1=O | 1030 | 1120 | 1230 | 863 | 312 | 324 | 337 | 2300 | 479 | 689 | 383 | 2510 | 765 | 1110 | 8750 | 807 | 375 | 941 | 482 | 445 | GI50 (DU-145): 903 nM; GI50 (K562): 2100 nM; TGI (K562): 2210 nM; GI50 (HT-29): 612 nM; TGI (HT-29): 679 nM; TGI [1]: 380 nM; GI50 ([1]; read-out: GI50): 350 nM; GI50 (PANC-1): 3290 nM; TGI (PANC-1): 4870 nM; GI50 (HeLa): 1020 nM; TGI (HeLa): 887 nM; TGI (A549): 1190 nM; GI50 (A549; read-out: GI50): 1280 nM; TGI (SK-MEL-28): 9120 nM; GI50 (SK-MEL-28; read-out: GI50): 964 nM; GI50 [2]: 939 nM; TGI [2]: 871 nM; TGI [3]: 4020 nM; GI50 ([3]; read-out: GI50): 464 nM
C/C=C1\NC(=O)[C@H](Cc2ccccc2)NC(=O)[C@@H](C(C)C)NC(=O)[C@@H]([C@H](C)CC)NC(=O)[C@H](NC(=O)[C@H](NC(=O)[C@H](CCCN)NC(=O)[C@H]2CCCN2C(=O)[C@H](NC(=O)[C@@H](NC(=O)[C@@H](NC(=O)[C@@H](Cc2ccccc2)NC(=O)CCCC(C)C)[C@@H](C)O)C(C)C)C(C)C)[C@H](C)CC)[C@H](C)OC(=O)[C@H](C(C)C)NC1=O | 2280 | 3130 | 1490 | 1600 | 2620 | 2710 | 2800 | 2360 | 5590 | 1670 | 680 | 2450 | 1010 | 1840 | 1400 | 1280 | 449 | 3900 | 2190 | 2340 | TGI (DU-145): 3680 nM; GI50 (K562): 3400 nM; TGI (K562): 4680 nM; TGI [1]: 1730 nM; GI50 ([1]; read-out: GI50): 2240 nM; GI50 (PANC-1): 5440 nM; TGI (PANC-1): 4760 nM; GI50 (HeLa): 2210 nM; TGI (HeLa): 2690 nM; TGI (A549): 2750 nM; GI50 (A549; read-out: GI50): 2650 nM; TGI (SK-MEL-28): 2920 nM; GI50 (SK-MEL-28; read-out: GI50): 2640 nM; GI50 [2]: 179 nM; TGI [2]: 1700 nM; GI50 [3]: 862 nM; GI50 ([3]; read-out: GI50): 2010 nM
C/C=C1\NC(=O)[C@H](Cc2ccccc2)NC(=O)[C@@H](C(C)C)NC(=O)[C@@H]([C@H](C)CC)NC(=O)[C@H](NC(=O)[C@H](NC(=O)[C@H](CCCN)NC(=O)[C@H]2CCCN2C(=O)[C@H](NC(=O)[C@H](NC(=O)[C@@H](NC(=O)[C@H](NC(=O)CCCC(C)C)C(C)C)[C@@H](C)O)C(C)C)C(C)C)[C@H](C)CC)[C@H](C)OC(=O)[C@H](C(C)C)NC1=O | 2440 | 3230 | 1540 | 1650 | 3310 | 3210 | 3110 | 2430 | 886 | 2310 | 702 | 2530 | 1040 | 1910 | 1440 | 1320 | 631 | 3130 | 3230 | 3690 | TGI (DU-145): 3800 nM; GI50 (K562): 4290 nM; TGI (K562): 4830 nM; GI50 (HT-29): 4840 nM; TGI (HT-29): 3930 nM; GI50 (PANC-1): 4430 nM; TGI (PANC-1): 4920 nM; TGI (A549): 4230 nM; GI50 (A549; read-out: GI50): 5090 nM; GI50 [2]: 3400 nM; TGI [2]: 3040 nM
C/C=C1\NC(=O)[C@H](Cc2ccccc2)NC(=O)[C@@H](C(C)C)NC(=O)[C@@H]([C@H](C)CC)NC(=O)[C@H](NC(=O)[C@H](NC(=O)[C@H](CCCN)NC(=O)[C@H]2CCCN2C(=O)[C@H](NC(=O)[C@@H](NC(=O)[C@@H](NC(=O)[C@H](NC(=O)c2ccc(C(F)(F)F)cc2)C(C)C)[C@@H](C)O)C(C)C)C(C)C)[C@H](C)CC)[C@H](C)OC(=O)[C@H](C(C)C)NC1=O | 341 | 621 | 799 | 800 | 253 | 268 | 286 | 2340 | 76.5 | 223 | 294 | 2430 | 601 | 473 | 809 | 717 | 321 | 310 | 289 | 303 | GI50 (DU-145): 685 nM; GI50 [1]: 223 nM; GI50 ([1]; read-out: GI50): 140 nM; GI50 (PANC-1): 1840 nM; TGI (PANC-1): 2260 nM; GI50 (HeLa): 348 nM; TGI (HeLa): 526 nM; GI50 (A549): 254 nM; GI50 (A549; read-out: GI50): 202 nM; GI50 (SK-MEL-28): 823 nM; GI50 (SK-MEL-28; read-out: GI50): 839 nM; GI50 [2]: 519 nM; TGI [2]: 665 nM; GI50 [3]: 236 nM; GI50 ([3]; read-out: GI50): 247 nM
C/C=C1\NC(=O)[C@H](Cc2ccccc2)NC(=O)[C@@H](C(C)C)NC(=O)[C@@H]([C@H](C)CC)NC(=O)[C@H](NC(=O)[C@H](NC(=O)[C@H](CCCN)NC(=O)[C@H]2CCCN2C(=O)[C@H](NC(=O)[C@@H](NC(=O)[C@@H](NC(=O)[C@H](NC(=O)CCCNC(=N)N)C(C)C)[C@@H](C)O)C(C)C)C(C)C)[C@H](C)CC)[C@H](C)OC(=O)[C@H](C(C)C)NC1=O | 3930 | 3200 | 1520 | 1630 |  |  | 4740 | 2410 | 877 | 2750 | 695 | 2510 | 1030 | 1890 | 1430 | 1310 | 624 |  |  |  | 
C/C=C1\NC(=O)[C@H](Cc2ccccc2)NC(=O)[C@@H](C(C)C)NC(=O)[C@@H]([C@H](C)CC)NC(=O)[C@H](NC(=O)[C@H](NC(=O)[C@H](CCCN)NC(=O)[C@H]2CCCN2C(=O)[C@H](NC(=O)[C@@H](NC(=O)[C@@H](NC(=O)[C@H](NC(=O)Cc2cc(F)cc(F)c2)C(C)C)[C@@H](C)O)C(C)C)C(C)C)[C@H](C)CC)[C@H](C)OC(=O)[C@H](C(C)C)NC1=O | 1650 | 3140 | 1490 | 1600 | 794 | 1480 | 2200 | 2370 | 556 | 1490 | 520 | 2460 | 1010 | 1120 | 1400 | 1290 | 426 | 1840 | 1710 | 1270 | TGI (DU-145): 3690 nM; GI50 [1]: 679 nM; GI50 ([1]; read-out: GI50): 889 nM; GI50 (HeLa): 1410 nM; TGI (HeLa): 1350 nM; TGI (A549): 1350 nM; GI50 (A549; read-out: GI50): 1620 nM; TGI (SK-MEL-28): 2930 nM; GI50 (SK-MEL-28; read-out: GI50): 2340 nM; GI50 [2]: 2020 nM; TGI [2]: 2960 nM; GI50 [3]: 692 nM; GI50 ([3]; read-out: GI50): 1370 nM
